Source: ChEMBL document CHEMBL1124186, “Synthesis and evaluation of tylosin-related macrolides modified at the aldehyde function: a new series of orally effective antibiotics” (1988)
Values after ≈ are worked out from the molar mass of the structure shown. One block for each compound: values may come before it.

Columns and labels:
[1] = system: Rattus norvegicus; assay: Peripheral plasma levels in rats after oral administration of 100 mg/kg dose for 0.5 hr; type: functional, organism-based; set-up: dose 100 mg/kg
Method in brief: (§1)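 Rats received 100 mg/kg orally and were sampled for peripheral plasma. Concentrations were measured by Micrococcus luteus agar-diffusion microbiological assay in Antibiotic Medium 1, with zone sizes converted using the standard curve for the appropriate compound. Each value is the average of three rats per time point.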

[2] = system: Streptococcus; assay: In vitro antimicrobial activity against aerobic bacteria Streptococcus D 9960; type: functional
[3] = system: Mus musculus; assay: Peripheral plasma levels in mice after oral administration of 100 mg/kg dose for 1 hr; type: functional, organism-based; set-up: dose 100 mg/kg
Method in brief: (§2)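 Mice were given the compound orally and sampled for peripheral plasma at each time point. Plasma was assayed microbiologically against Micrococcus luteus seeded in Antibiotic Medium 1. Inhibition zone sizes were read, and concentrations were calculated from each compound's own standard curve. Each value is the mean of five mice per time point.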

[4] = system: Staphylococcus aureus; assay: In vitro antimicrobial activity against Staphylococcus aureus X1; type: functional
[5] = system: Streptococcus sanguinis; assay: In vitro antimicrobial activity against aerobic bacteria Streptococcus sanguis MX132; type: functional
[6] = system: Haemophilus influenzae; assay: In vitro antimicrobial activity against aerobic bacteria Haemophilus influenzae MX366,; type: functional
[7] = system: Mus musculus; assay: Peripheral plasma levels in mice after oral administration of 50 mg/kg dose for 0.5 hr; type: functional, organism-based; set-up: dose 50 mg/kg; method in brief: as §2
[8] = system: Mus musculus; assay: Peripheral plasma levels in mice after oral administration of 50 mg/kg dose for 0.25 hr; type: functional, organism-based; set-up: dose 50 mg/kg; method in brief: as §2
[9] = system: Streptococcus; assay: In vitro antimicrobial activity against aerobic bacteria Streptococcus B 5; type: functional
[10] = system: Streptococcus pneumoniae; assay: In vitro antimicrobial activity against aerobic bacteria Streptococcus pneumoniae B1-438; type: functional, streptococcus pneum
[11] = system: Staphylococcus aureus; assay: In vitro antimicrobial activity against aerobic bacteria Staphylococcus aureus 513E; type: functional
[12] = system: Streptococcus; assay: In vitro antimicrobial activity against aerobic bacteria Streptococcus B 14; type: functional
[13] = system: Rattus norvegicus; assay: Peripheral plasma levels in rats after oral administration of 100 mg/kg dose for 2 hr; type: functional, organism-based; set-up: dose 100 mg/kg; method in brief: as §1
[14] = system: Staphylococcus epidermidis; assay: In vitro antimicrobial activity against aerobic bacteria Streptococcus epi 222; type: functional
[15] = system: Staphylococcus epidermidis; assay: In vitro antimicrobial activity against aerobic bacteria Streptococcus epi 270; type: functional
[16] = system: Mus musculus; assay: Peripheral plasma levels in mice after oral administration of 100 mg/kg dose for 0.5 hr; type: functional, organism-based; set-up: dose 100 mg/kg; method in brief: as §2
[17] = system: Mus musculus; assay: Peripheral plasma levels in mice after oral administration of 50 mg/kg dose for 2 hr; type: functional, organism-based; set-up: dose 50 mg/kg; method in brief: as §2
[18] = system: Mus musculus; assay: Peripheral plasma levels in mice after oral administration of 100 mg/kg dose for 0.25 hr; type: functional, organism-based; set-up: dose 100 mg/kg; method in brief: as §2
[19] = system: Staphylococcus aureus; assay: In vitro antimicrobial activity against aerobic bacteria Staphylococcus aureus V135; type: functional
[20] = system: Mus musculus; assay: Peripheral plasma levels in mice after oral administration of 50 mg/kg dose for 1 hr; type: functional, organism-based; set-up: dose 50 mg/kg; method in brief: as §2
[21] = system: Streptococcus pyogenes; assay: In vitro antimicrobial activity against Streptococcus pyogenes C203; type: functional
[22] = system: Streptococcus; assay: In vitro antimicrobial activity against aerobic bacteria Streptococcus D 2041; type: functional
[23] = system: Streptococcus viridans; assay: In vitro antimicrobial activity against aerobic bacteria Streptococcus viridans 9943; type: functional
[24] = system: Streptococcus; assay: In vitro antimicrobial activity against aerobic bacteria Streptococcus D 8043; type: functional
[25] = system: Mus musculus; assay: Peripheral plasma levels in mice after oral administration of 100 mg/kg dose for 4 hr; type: functional, organism-based; set-up: dose 100 mg/kg; method in brief: as §2
[26] = system: Staphylococcus aureus; assay: In vitro antimicrobial activity against aerobic bacteria Staphylococcus aureus X400; type: functional
[27] = system: Streptococcus; assay: In vitro antimicrobial activity against aerobic bacteria Streptococcus B 8; type: functional
[28] = system: Haemophilus influenzae; assay: In vitro antimicrobial activity against aerobic bacteria Haemophilus influenzae 76; type: functional
[29] = system: Streptococcus pyogenes; assay: In vivo effective dose xperimental infections in rodent caused by Streptococcus pyogenes C203 when administered sc; type: functional
[30] = system: Streptococcus; assay: In vitro antimicrobial activity against aerobic bacteria Streptococcus C 24; type: functional
[31] = system: Rattus norvegicus; assay: Peripheral plasma levels in rats after oral administration of 100 mg/kg dose for 4 hr; type: functional, organism-based; set-up: dose 100 mg/kg; method in brief: as §1
[32] = system: Streptococcus; assay: In vitro antimicrobial activity against aerobic bacteria Streptococcus G Kruder; type: functional; settings: Streptococcus; read-out: MIC
[33] = system: Staphylococcus aureus; assay: In vitro antimicrobial activity against aerobic bacteria Staphylococcus aureus V41; type: functional
[34] = system: Rattus norvegicus; assay: Peripheral plasma levels in rats after oral administration of 100 mg/kg dose for 1 hr; type: functional, organism-based; set-up: dose 100 mg/kg; method in brief: as §1
[35] = system: Mus musculus; assay: Peripheral plasma levels in mice after oral administration of 100 mg/kg dose for 2 hr; type: functional, organism-based; set-up: dose 100 mg/kg; method in brief: as §2
[36] = system: Staphylococcus epidermidis; assay: In vitro antimicrobial activity against Staphylococcus epidermidis EPI1; type: functional
[37] = system: Haemophilus influenzae; assay: In vitro antimicrobial activity against Haemophilus influenzae.; type: functional
[38] = system: Staphylococcus aureus; assay: In vitro antimicrobial activity against aerobic bacteria Staphylococcus aureus V140,; type: functional
[39] = system: Rattus norvegicus; assay: Peripheral plasma levels in rats after oral administration of 100 mg/kg dose for 0.25 hr; type: functional, organism-based; set-up: dose 100 mg/kg; method in brief: as §1
[40] = system: Enterococcus faecium; assay: In vitro antimicrobial activity against Streptococcus faecium X66; type: functional, streptococcus fae-cium
[41] = system: Streptococcus pyogenes; assay: In vivo effective dose against experimental infections in rodent caused by Streptococcus pyogenes C203 when administered sc; type: functional
[42] = system: Streptococcus pyogenes; assay: Activity against Streptococcus pyogenes C203 when administered sc; type: functional
Method in brief: (§3)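 Mouse protection test: infected mice were dosed twice, at 1 and 5 h postinfection, either subcutaneously or orally. […] The result is expressed as ED50 in mg/kg × 2.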

[43] = system: Streptococcus pyogenes; assay: Anti microbial activity against Streptococcus pyogenes; type: functional
[44] = system: Streptococcus pyogenes; assay: In vivo effective dose against experimental infections in rodent caused by Streptococcus pyogenes C203 when administered orally; type: functional; settings: po
[45] = system: Streptococcus pyogenes; assay: Activity against Streptococcus pyogenes C203 when administered orally; type: functional; settings: po; method in brief: as §3
[46] = system: Streptococcus pneumoniae; assay: In vitro antimicrobial activity against Streptococcus pneumoniae; type: functional

MIC [2]: 128 µg/mL (≈ 129 µM)
MIC [4]: 1 µg/mL (≈ 1.01 µM)
MIC [5]: 8 µg/mL (≈ 8.05 µM)
MIC [6]: 128 µg/mL (≈ 129 µM)
MIC [9]: 128 µg/mL (≈ 129 µM)
MIC [10]: > 128 µg/mL
MIC [11]: 1 µg/mL (≈ 1.01 µM)
MIC [12]: 128 µg/mL (≈ 129 µM)
MIC [14]: 1 µg/mL (≈ 1.01 µM)
MIC [15]: > 128 µg/mL
MIC [19]: 1 µg/mL (≈ 1.01 µM)
MIC [21]: 2 µg/mL (≈ 2.01 µM)
MIC [22]: > 128 µg/mL
MIC [23]: > 128 µg/mL
MIC [24]: 128 µg/mL (≈ 129 µM)
MIC [26]: 2 µg/mL (≈ 2.01 µM)
MIC [27]: 128 µg/mL (≈ 129 µM)
MIC [28]: > 128 µg/mL
MIC [30]: 1 µg/mL (≈ 1.01 µM)
MIC [32]: > 128 µg/mL
MIC [33]: 1 µg/mL (≈ 1.01 µM)
MIC [36]: 1 µg/mL (≈ 1.01 µM)
MIC [37]: > 128 µg/mL
MIC [38]: 2 µg/mL (≈ 2.01 µM)
MIC [40]: 128 µg/mL (≈ 129 µM)
SMILES: CC[C@H]1OC(=O)C[C@@H](O)[C@H](C)[C@@H](O[C@@H]2O[C@H](C)[C@@H](O[C@H]3C[C@@](C)(O)[C@@H](O)[C@H](C)O3)[C@H](N(C)C)[C@H]2O)[C@@H](CCOc2ccccc2)C[C@@H](C)C(=O)/C=C/C(C)=C/[C@@H]1CO[C@@H]1O[C@H](C)[C@@H](O)[C@@H](OC)[C@H]1OC
Concentration [1]: 0.6 µg/mL
Concentration [3]: 6 µg/mL
Concentration [7]: 2 µg/mL
Concentration [8]: 1.6 µg/mL
Concentration [13]: 2.7 µg/mL
Concentration [16]: 7.4 µg/mL
Concentration [17]: 1.2 µg/mL
Concentration [18]: 7.9 µg/mL
Concentration [20]: 2.3 µg/mL
Concentration [25]: 3.5 µg/mL
ED50 [29]: > 6.3 mg/kg
Concentration [31]: 2.6 µg/mL
Concentration [34]: 2 µg/mL
Concentration [35]: 4 µg/mL
Concentration [39]: 0.2 µg/mL

MIC [4]: 0.5 µg/mL (≈ 0.563 µM)
MIC [21]: 1 µg/mL (≈ 1.13 µM)
MIC [43]: 1 µg/mL (≈ 1.13 µM)
MIC [36]: 1 µg/mL (≈ 1.13 µM)
MIC [37]: 128 µg/mL (≈ 144 µM)
MIC [46]: 32 µg/mL (≈ 36 µM)
SMILES: CC[C@H]1OC(=O)C[C@@H](O)[C@H](C)[C@@H](O[C@@H]2O[C@H](C)[C@@H](O[C@H]3C[C@@](C)(O)[C@@H](O)[C@H](C)O3)[C@H](N(C)C)[C@H]2O)[C@@H](C)C[C@@H](C)C(=O)/C=C/C(C)=C/[C@@H]1CO[C@@H]1O[C@H](C)[C@@H](O)[C@@H](OC)[C@H]1OC [DEFORMYLTYLOSIN]
ED50 [41]: 2 mg/kg
ED50 [42]: 2 mg/kg
ED50 [44]: 12 mg/kg
ED50 [45]: 12 mg/kg
